Data reported in ChEMBL document CHEMBL4387734, “Design and synthesis of a novel series of cyanoindole derivatives as potent γ-secretase modulators” (Bioorg Med Chem Lett, 2019).
pIC50: −log10 of the molar value. Values after ≈ are worked out from the molar mass of the structure shown.

Legend:
[1] = Kinetic solubility of the compound in pH 7.4 buffer; assay type: physicochemical; settings: read-out: Kinetic_solubility
Cytochrome P450 2C8 = target: T1, Cytochrome P450 2C8 (Homo sapiens, UniProt P10632); assay: Inhibition of CYP2C8 (unknown origin); assay type: ADME
T1 sequence (P10632 whole entry): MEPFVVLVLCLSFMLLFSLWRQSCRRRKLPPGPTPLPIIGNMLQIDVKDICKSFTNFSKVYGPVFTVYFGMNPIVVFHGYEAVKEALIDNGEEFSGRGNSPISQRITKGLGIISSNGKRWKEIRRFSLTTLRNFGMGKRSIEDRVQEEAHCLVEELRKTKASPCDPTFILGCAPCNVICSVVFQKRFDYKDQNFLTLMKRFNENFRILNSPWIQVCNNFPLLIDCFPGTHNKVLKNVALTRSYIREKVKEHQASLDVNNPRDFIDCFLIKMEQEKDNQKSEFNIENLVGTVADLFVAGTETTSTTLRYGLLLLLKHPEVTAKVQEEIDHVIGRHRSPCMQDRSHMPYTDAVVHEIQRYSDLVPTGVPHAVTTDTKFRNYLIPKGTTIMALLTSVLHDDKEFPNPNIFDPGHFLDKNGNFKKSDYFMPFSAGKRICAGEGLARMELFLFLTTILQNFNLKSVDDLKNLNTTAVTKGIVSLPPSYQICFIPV

[2] = Inhibition of gamma secretase in mouse Neuro2 cells expressing endogenous levels of amyloid precursor protein assessed as reduction in Abeta42 levels incubated for 18 hrs by sandwich ELISA; assay type: cell-based
Method in brief: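 IC50 as concentration reducing Aβ42 by 50%; mean of at least 2 determinations; mouse assay.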

Gamma-secretase = assay: Inhibition of gamma secretase in human SKNBE2 cells expressing human APP695 assessed as reduction in Abeta42 levels incubated for 18 hrs by sandwich ELISA
Cytochrome P450 2C9 = Cytochrome P450 2C9 (Homo sapiens, UniProt P11712); assay: Inhibition of CYP2C9 (unknown origin); assay type: ADME
[3] = Tmax in dog at 10 mg/kg, po; assay type: ADME, organism-based, Canis lupus familiaris; settings: in vivo
Method in brief: (§1)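 Dogs given single oral 10 mg/kg dose; plasma concentration followed to obtain Cmax and time of Cmax.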

[4] = Toxicity in dog assessed as effect on behavior at 10 mg/kg, po; assay type: organism-based, Canis lupus familiaris; settings: in vivo
Method in brief: (§2)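 Single oral 10 mg/kg dose in dog; behaviour and appearance observed; plasma liver enzymes ALT and AST monitored.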

[5] = Drug concentration in mouse brain at 30 mg/kg, po measured after 4 hrs by LC/MS/MS method; assay type: ADME, organism-based; settings: read-out: Drug uptake
Method in brief: (§3)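 Mice dosed orally at 30 mg/kg; plasma and brain sampled 4 h post-dose; compound quantified by qualified research LC–MS/MS; brain/plasma ratio at 4 h.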

Cytochrome P450 2C19 = Cytochrome P450 2C19 (Homo sapiens, UniProt P33261); assay: Inhibition of CYP2C19 (unknown origin); assay type: ADME
[6] = Ratio of drug concentration in brain to plasma of mouse at 30 mg/kg, po measured after 4 hrs by LC/MS/MS method; assay type: ADME, organism-based; settings: read-out: BPR; method in brief: as §3
Canis familiaris [7] = assay: In vivo inhibition of gamma secretase in dog assessed as assessed as reduction in Abeta42 levels in cerebrospinal fluid at 10 mg/kg, po measured after 8 hrs relative to control; settings: Canis lupus familiaris
hERG (KCNH2) = hERG (KCNH2) (Homo sapiens, UniProt Q12809); assay: Inhibition of human ERG assessed as inhibition of IKr current at 3 uM by patch express assay
Method in brief: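 Human ERG: percent inhibition of IKr current at 3 μM.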

[8] = Toxicity in dog assessed as effect on appearance at 10 mg/kg, po; assay type: organism-based, Canis lupus familiaris; settings: in vivo; method in brief: as §2
Cytochrome P450 2D6 = Cytochrome P450 2D6 (Homo sapiens, UniProt P10635); assay: Inhibition of CYP2D6 (unknown origin); assay type: ADME
Mus musculus [9] = assay: In vivo inhibition of gamma secretase in mouse increase in Abeta38 levels in brain at 30 mg/kg, po measured after 4 hrs relative to control; set-up: scale not given: the % may be the effect or the level left
Cytochrome P450 1A2 = target: T2, Cytochrome P450 1A2 (Homo sapiens, UniProt P05177); assay: Inhibition of CYP1A2 (unknown origin); assay type: ADME
T2 sequence (P05177 whole entry): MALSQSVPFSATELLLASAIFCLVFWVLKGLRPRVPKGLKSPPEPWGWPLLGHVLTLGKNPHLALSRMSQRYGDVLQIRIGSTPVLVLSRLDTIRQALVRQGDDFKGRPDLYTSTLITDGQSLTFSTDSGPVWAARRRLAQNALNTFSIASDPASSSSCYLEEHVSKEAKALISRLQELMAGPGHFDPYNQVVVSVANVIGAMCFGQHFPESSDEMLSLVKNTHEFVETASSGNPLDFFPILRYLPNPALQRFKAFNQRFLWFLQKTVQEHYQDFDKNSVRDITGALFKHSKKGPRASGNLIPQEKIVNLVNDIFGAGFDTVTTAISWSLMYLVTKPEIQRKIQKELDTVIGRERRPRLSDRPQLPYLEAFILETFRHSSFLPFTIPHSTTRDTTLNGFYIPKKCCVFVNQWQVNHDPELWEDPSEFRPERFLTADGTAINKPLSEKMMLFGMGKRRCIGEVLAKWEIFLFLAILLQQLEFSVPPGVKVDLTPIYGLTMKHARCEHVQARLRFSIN

Canis familiaris [10] = assay: In vivo inhibition of gamma secretase in dog assessed as assessed as increase in Abeta38 levels in CSF at 10 mg/kg, po measured after 8 hrs relative to control; assay type: functional, Canis lupus familiaris; set-up: scale not given: the % may be the effect or the level left
[11] = Metabolic stability in dog liver microsomes assessed as compound metabolism at 1 uM incubated for 15 mins; assay type: ADME, Canis lupus familiaris, Microsome; settings: read-out: Drug metabolism
Method in brief: (§4)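 Compound at 1 μM incubated 15 min with human, mouse or dog liver microsomes; percent metabolized reported.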

[12] = Cmax in dog at 10 mg/kg, po after 1.6 hrs; assay type: ADME, organism-based, Canis lupus familiaris; set-up: dose 10 mg/kg, route oral; settings: in vivo; method in brief: as §1
[13] = target: Voltage-gated inwardly rectifying potassium channel KCNH2 (Homo sapiens, UniProt Q12809); assay: Inhibition of human ERG by receptor binding assay
Method in brief: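 Receptor binding on human hERG channel; IC50 reported.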

Mus musculus [14] = assay: In vivo inhibition of gamma secretase in mouse assessed as assessed as reduction in Abeta42 levels in brain at 30 mg/kg, po measured after 4 hrs relative to control; assay type: functional
[15] = Drug concentration in mouse plasma at 30 mg/kg, po measured after 4 hrs by LC/MS/MS method; assay type: ADME, organism-based; method in brief: as §3
[16] = Lipophilicity, log P of the compound; assay type: physicochemical; settings: octanol/water
[17] = Free drug concentration in mouse brain; assay type: ADME, tissue-based; settings: in vivo
Method in brief: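 Free brain concentration calculated as fu,b × total brain level (μM), mouse 30 mg/kg p.o., 4 h.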

[18] = Toxicity in dog assessed as effect on ALT level at 10 mg/kg, po; assay type: organism-based, Canis lupus familiaris; settings: in vivo; method in brief: as §2
[19] = Fraction of unbound in rat brain
Cytochrome P450 3A4 = Cytochrome P450 3A4 (Homo sapiens, UniProt P08684); assay: Inhibition of CYP3A4 (unknown origin) using midazolam; assay type: ADME
[20] = Metabolic stability in human liver microsomes assessed as compound metabolism at 1 uM incubated for 15 mins; assay type: ADME, Microsome; settings: read-out: Drug metabolism; method in brief: as §4
[21] = Metabolic stability in mouse liver microsomes assessed as compound metabolism at 1 uM incubated for 15 mins; assay type: ADME, Microsome; settings: read-out: Drug metabolism; method in brief: as §4
[22] = Toxicity in dog assessed as effect on AST level at 10 mg/kg, po; assay type: organism-based, Canis lupus familiaris; settings: in vivo; method in brief: as §2

Sequence of Voltage-gated inwardly rectifying potassium channel KCNH2 (Q12809 whole entry): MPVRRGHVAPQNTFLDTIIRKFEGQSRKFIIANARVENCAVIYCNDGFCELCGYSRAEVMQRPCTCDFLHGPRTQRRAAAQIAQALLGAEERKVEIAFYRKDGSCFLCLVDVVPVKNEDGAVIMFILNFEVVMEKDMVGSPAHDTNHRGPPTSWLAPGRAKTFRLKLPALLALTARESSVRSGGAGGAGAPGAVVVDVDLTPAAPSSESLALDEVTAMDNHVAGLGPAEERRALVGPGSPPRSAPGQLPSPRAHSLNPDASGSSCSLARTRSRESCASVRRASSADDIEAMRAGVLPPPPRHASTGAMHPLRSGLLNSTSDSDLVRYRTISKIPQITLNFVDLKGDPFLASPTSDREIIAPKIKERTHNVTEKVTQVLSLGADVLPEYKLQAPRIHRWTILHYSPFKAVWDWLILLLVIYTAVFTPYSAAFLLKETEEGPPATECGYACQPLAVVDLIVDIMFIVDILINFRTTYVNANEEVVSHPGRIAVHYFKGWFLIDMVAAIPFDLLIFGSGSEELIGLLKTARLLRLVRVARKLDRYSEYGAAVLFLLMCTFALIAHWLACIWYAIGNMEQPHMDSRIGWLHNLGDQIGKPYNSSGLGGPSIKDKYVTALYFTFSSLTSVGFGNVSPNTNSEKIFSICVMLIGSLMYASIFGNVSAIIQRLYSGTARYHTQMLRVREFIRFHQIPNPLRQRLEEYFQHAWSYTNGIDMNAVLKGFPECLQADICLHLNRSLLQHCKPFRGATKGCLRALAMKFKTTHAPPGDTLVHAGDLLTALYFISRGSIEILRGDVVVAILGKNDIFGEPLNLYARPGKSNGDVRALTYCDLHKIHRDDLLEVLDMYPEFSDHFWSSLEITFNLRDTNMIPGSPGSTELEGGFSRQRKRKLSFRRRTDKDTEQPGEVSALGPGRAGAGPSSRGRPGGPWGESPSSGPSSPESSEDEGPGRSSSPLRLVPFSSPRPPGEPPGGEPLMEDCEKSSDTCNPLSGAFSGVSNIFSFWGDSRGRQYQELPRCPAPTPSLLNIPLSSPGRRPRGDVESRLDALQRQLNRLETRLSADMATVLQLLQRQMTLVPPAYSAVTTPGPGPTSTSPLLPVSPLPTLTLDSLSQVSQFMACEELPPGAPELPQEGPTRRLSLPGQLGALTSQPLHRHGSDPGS
Sequence of hERG (KCNH2) (Q12809 whole entry): as above
Sequence of Cytochrome P450 2C19 (P33261 whole entry): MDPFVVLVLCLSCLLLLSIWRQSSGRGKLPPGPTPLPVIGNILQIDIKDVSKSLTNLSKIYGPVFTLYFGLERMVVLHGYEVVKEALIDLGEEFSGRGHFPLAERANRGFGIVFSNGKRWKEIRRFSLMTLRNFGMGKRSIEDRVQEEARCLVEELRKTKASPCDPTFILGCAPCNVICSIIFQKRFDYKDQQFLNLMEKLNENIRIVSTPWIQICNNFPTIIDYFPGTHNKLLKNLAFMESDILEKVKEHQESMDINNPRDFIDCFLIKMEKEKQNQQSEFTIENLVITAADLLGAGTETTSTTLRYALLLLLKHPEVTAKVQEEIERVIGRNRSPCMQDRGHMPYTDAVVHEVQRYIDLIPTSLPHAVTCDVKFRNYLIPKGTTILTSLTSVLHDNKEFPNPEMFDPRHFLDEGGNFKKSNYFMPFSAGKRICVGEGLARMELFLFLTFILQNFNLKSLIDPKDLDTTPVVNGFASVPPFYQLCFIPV
Sequence of Cytochrome P450 2C9 (P11712 whole entry): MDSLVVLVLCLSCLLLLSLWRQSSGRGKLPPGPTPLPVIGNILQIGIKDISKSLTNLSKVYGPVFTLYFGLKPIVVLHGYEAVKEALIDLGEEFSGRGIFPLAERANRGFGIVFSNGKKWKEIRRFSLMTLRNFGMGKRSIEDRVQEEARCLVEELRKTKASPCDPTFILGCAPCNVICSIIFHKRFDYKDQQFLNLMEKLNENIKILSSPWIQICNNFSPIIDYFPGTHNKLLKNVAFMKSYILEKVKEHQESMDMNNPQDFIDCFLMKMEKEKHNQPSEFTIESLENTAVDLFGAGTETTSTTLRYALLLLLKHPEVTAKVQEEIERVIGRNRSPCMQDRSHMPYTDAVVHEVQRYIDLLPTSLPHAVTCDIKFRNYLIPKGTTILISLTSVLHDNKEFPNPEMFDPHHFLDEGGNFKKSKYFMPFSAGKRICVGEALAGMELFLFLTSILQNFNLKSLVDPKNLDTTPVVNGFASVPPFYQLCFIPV
Sequence of Cytochrome P450 3A4 (P08684 whole entry): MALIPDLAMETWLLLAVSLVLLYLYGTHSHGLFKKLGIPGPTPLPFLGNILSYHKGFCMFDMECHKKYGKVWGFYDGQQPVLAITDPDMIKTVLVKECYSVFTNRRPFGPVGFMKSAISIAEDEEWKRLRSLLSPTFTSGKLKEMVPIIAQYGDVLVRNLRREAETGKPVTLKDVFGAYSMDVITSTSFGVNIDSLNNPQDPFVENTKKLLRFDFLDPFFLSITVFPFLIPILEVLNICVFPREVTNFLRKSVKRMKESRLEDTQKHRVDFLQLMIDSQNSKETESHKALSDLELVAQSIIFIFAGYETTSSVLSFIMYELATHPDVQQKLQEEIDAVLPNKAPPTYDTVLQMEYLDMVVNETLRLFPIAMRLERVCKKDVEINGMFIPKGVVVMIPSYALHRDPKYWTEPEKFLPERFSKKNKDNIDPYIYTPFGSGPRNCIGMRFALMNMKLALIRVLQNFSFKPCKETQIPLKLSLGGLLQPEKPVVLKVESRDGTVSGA
Sequence of Cytochrome P450 2D6 (P10635 whole entry): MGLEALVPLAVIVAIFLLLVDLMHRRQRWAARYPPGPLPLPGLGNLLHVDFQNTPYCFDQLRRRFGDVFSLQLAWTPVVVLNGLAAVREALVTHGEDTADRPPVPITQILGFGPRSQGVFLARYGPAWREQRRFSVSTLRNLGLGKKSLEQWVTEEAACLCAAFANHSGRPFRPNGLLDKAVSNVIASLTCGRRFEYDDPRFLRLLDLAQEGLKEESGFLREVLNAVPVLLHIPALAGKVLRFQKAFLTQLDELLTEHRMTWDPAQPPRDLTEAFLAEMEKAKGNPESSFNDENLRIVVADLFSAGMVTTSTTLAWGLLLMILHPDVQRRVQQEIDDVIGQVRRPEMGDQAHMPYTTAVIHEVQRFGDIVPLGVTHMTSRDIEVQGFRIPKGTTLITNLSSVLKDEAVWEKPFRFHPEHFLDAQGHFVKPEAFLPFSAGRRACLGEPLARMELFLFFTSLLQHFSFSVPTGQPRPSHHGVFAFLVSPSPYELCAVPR

- solubility kinetic [1]: 6 µM (≈ 2.41 µg/mL)
- pIC50 (Cytochrome P450 2C8): 5.89
- pIC50 [2]: 7.77
- pIC50 (Gamma-secretase): 7.85
- pIC50 (Cytochrome P450 2C9): 5.23
- Tmax [3]: 1.6 h
- concentration at 4 h [5]: 8.25 to 12 µM
- pIC50 (Cytochrome P450 2C19): 5.08
- Kp at 4 h [6]: 1.46
- pIC50 (Cytochrome P450 2D6): 5.01
- pIC50 (Cytochrome P450 1A2): < 5.00
- metabolised at 0.25 h, 1 µM [11]: 29%
- Cmax [12]: 2.4 µM
- concentration at 4 h [15]: 8.2 to 12.1 µM
- logP [16]: 4.19
- Drug uptake(free) [17]: 0.026 µM
- Fu [19]: 0.22%
- pIC50 (Cytochrome P450 3A4): < 5.00
- metabolised at 0.25 h, 1 µM [20]: 18%
- metabolised at 0.25 h, 1 µM [21]: 27%
SMILES: COc1c(C#N)ccc2[nH]c(-c3cn4c(n3)[C@H](c3cccc(F)c3C)OCC4)cc12
- Activity [4]: Non-Toxic
- inhibition in vivo at 10 mg/kg (Canis familiaris [7]): 37%
- inhibition at 3 µM (hERG (KCNH2)): 31%
- Activity [8]: Non-Toxic
- Activity (Mus musculus [9]): 40%
- Activity (Canis familiaris [10]): 40%
- pIC50 [13]: 5.28
- inhibition in vivo at 30 mg/kg (Mus musculus [14]): 66%
- Activity [18]: Non-Toxic
- Activity [22]: Non-Toxic
